The nature of data set [1]: Solubility of the compound in pH 7.4 Tris HCl buffer. The class given is physicochemical.
The nature of data set [2]: Solubility of the compound in DMSO. The class given is physicochemical.
Data set [3] is described as follows: Permeability of the compound at 10 uM after 5 hrs by PAMPA. Particulars: read-out: permeability. The class given is ADME. Put shortly:
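Parallel artificial membrane permeability assay reported as effective permeability Pe (10−6 cm/s). Pe > 1.5 is taken as high permeability.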
For orientation: The PAMPA barrier holds no transporters, so it reflects passive diffusion.

Data set [4] addresses T1, Tyrosyl-DNA phosphodiesterase 2 (Homo sapiens, UniProt O95551).
T1 sequence (O95551 whole entry): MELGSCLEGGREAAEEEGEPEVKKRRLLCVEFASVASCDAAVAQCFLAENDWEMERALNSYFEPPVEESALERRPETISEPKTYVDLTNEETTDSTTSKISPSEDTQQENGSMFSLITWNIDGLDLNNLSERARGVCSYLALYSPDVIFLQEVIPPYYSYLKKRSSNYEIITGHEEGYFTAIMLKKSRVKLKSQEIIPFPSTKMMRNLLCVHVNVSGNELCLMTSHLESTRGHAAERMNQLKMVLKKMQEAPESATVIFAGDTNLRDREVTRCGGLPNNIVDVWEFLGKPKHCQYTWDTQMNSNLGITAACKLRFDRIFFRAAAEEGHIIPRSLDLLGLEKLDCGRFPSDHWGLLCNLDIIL
Kind of data set: Inhibition of recombinant human TDP2 using T5PNP as substrate preincubated for 10 mins followed by substrate addition and measured after 30 mins.

The subject of data set [5] is HepG2. Nature of the data set: Cytotoxicity against human HepG2 cells after 72 hrs by MTT assay. Conditions: hepg2, 72 h. The class given is cell-based. Put shortly:
(§1)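 Compounds tested at 50 μM and 100 μM to give CC50. Two independent experiments were run, each in triplicate.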
For orientation: Tetrazolium dyes change colour on reduction, which living cells bring about.

For data set [6], the system named is HeLa. Kind of data set: Cytotoxicity against human HeLa cells after 72 hrs by MTT assay. The class given is cell-based. Put shortly:
as §1

Turning to `O=C(Nc1nc2nc(-c3ccccc3)ccn2n1)c1cccc([N+](=O)[O-])c1`, the solubility entry in data set [1] and in data set [2] was “Soluble” each time. In addition, the Papp at 5 h, 10 µM in data set [3] was determined as 0.16 ×10⁻⁶ cm/s.

Regarding `O=C(Nc1nc2nc(-c3ccccc3)ccn2n1)c1cccc(Br)c1`, the solubility entry in data set [2] is reported as “Insoluble”.

Take `N#Cc1cccc(C(=O)Nc2nc3nc(-c4ccccc4)ccn3n2)c1`: the solubility entry in data set [2] is listed as “Insoluble”.

In the case of `O=C(Nc1nc2nc(-c3ccccc3)ccn2n1)c1ccccc1`, in data set [2], the solubility result is recorded as “Insoluble”.

Turning to `NC1=CC(N)=C2C=CC(=O)N=C2C1=O`, the Papp at 5 h, 10 µM in data set [3] was 0.095 ×10⁻⁶ cm/s. Besides, in data set [4], the concentration for half-maximal inhibition (IC50) (usually the midpoint of a concentration-inhibition curve) stood at 1.7 µM.

For the molecule `O=C(Nc1nc2cc(-c3ccccc3)ccn2n1)c1cccc(Cl)c1`, the CC50 in data set [5] and in data set [6] was more than 100 µM throughout. In data set [3], the Papp at 5 h, 10 µM is 0.9 ×10⁻⁶ cm/s.

For `O=C(Nc1nc2cc(-c3cccnc3)ccn2n1)c1cccc(Cl)c1`, the CC50 in data set [5] and in data set [6] was more than 100 µM each time. The Papp at 5 h, 10 µM in data set [3] was found to be 6.3 ×10⁻⁶ cm/s.

`O=C(Nc1nc2nc(-c3ccccc3)ccn2n1)c1cccc(C(F)(F)F)c1`: the solubility entry in data set [2] was “Insoluble”.

As for `O=C(Nc1nc2nc(-c3ccccc3)ccn2n1)c1ccc([N+](=O)[O-])cc1`, the solubility result in data set [2] is given as “Insoluble”.

As for `O=C(Nc1nc2cc(-c3ccccc3)ccn2n1)c1cccc([N+](=O)[O-])c1`, the Papp at 5 h, 10 µM in data set [3] was found to be 0.15 ×10⁻⁶ cm/s.

The values above are taken from ChEMBL document CHEMBL4371040, “Triazolopyrimidine and triazolopyridine scaffolds as TDP2 inhibitors” (Bioorg Med Chem Lett, 2019).
